Reference: PubChem BioAssay
Inconclusive results are not listed. Activity calls are given as the source filed them.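 How the source made its calls, unless noted: active means viability increase at or above a cutoff of the median across tested compounds plus 3 SD (cut at about 8.5% in these data, passing the limit was not always enough); inconclusive means some gains above the cutoff, reason not given; inactive means the rest.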

Assays:
[1] = OD615 S. cerevisiae growth inhibition, permissive medium, pilot counter-assay, permissive growth control for S. cerevisiae lifespan shortening project (AID 705;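 active means growth inhibition above 25% in both replicates, a cutoff set 3 SD above the mean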); settings: OD615, 24 h, at 10 µM, stronger effect = higher value
Method in brief: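 System – S. cerevisiae with engineered DeaD lifespan system · Buffer or medium – SC raffinose/galactose permissive medium · Schedule – cells pre-grown 4 h, then 24 h compound exposure, 30 °C humidified · Technique – culture turbidity as optical density at 615 nm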

[2] = Restrictive medium S. cerevisiae growth inhibition, OD615, pilot screen of yeast lifespan reduction project, restrictive growth control (AID 706;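 active means growth inhibition above a set limit, 3 SD over mean compound inhibition, in both replicates, cut at about 43% in these data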;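 further: modified DeaD lifespan yeast strain shifted to restrictive glucose medium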); settings: OD615, 48 h, at 10 µM, stronger effect = higher value
Method in brief: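 Material: engineered S. cerevisiae DeaD strain / Medium: glucose-based CSMM-D restrictive medium / Compound: single dose of 10 µM compound final, 0.25% DMSO / Timing: 4 h pre-incubation, 48 h exposure at 30 °C / Technique: OD615 absorbance reading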

[3] = viability gain of MRP-1-high H69AR cells under doxorubicin, pilot screen, MRP-1 activator project, CellTiter-Glo, duplicate (AID 807); settings: H69AR viability with doxorubicin, CellTiter-Glo luminescence; at 10 µM; stronger effect = higher value;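 further: compound pretreatment 18-22 h then 72 h combined with doxorubicin; 0% = doxorubicin alone and 100% = vehicle without doxorubicin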
[4] = growth suppression of beta-catenin knockout HCT116, pilot screen, human colon tumor cells (AID 823;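 active means cell viability at or below a set limit in both duplicate runs, the limit being the all-compound median minus 4 SD, cut at about 23% in these data, passing the limit was not always enough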;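 further: 0% = wells killed by 20 µM Hyamine and 100% = untreated DMSO cell wells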); settings: CellTiter-Glo, 60 h, at 10 µM, stronger effect = lower value
[5] = inhibitors of the yeast RAM network, pilot screen, dse1pr::URA3 reporter, 5-FOA selection (AID 869;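 active means inhibition over a set limit, the all-compound mean plus 3 SD, in both replicate runs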;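 further: 0% = DMSO wells with no growth and 100% = 10 µM 1-NA-PP1 with full growth; RAM network block rescues cells from 5-FOA so hits raise OD615 growth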); settings: S. cerevisiae dse1pr::URA3 5-FOA growth, OD615, 2 d; at 10 µM; stronger effect = higher value; strain carries analog-sensitive mutant Cbk1 kinase
[6] = RAM signaling pathway blockade in yeast – S. cerevisiae, Pdr1DBD-CYC8 efflux-inhibited sensitized strain, primary screen (AID 1298;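 active means RAM network inhibition above 8.4% in each of two replicates, 3 SD over the compound average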;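 further: 0% = DMSO untreated cells without growth and 100% = 10 µM 1-NA-PP1 full growth; higher means more yeast growth rescued from 5-FOA killing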); settings: S. cerevisiae cbk1-as DSE1-URA3 strain, 5-FOA growth OD615, 2 d; at 50 µM; stronger effect = higher value
[7] = growth suppression of PTEN-deleted HCT116, pilot screen, cell-based, HCT116 clonal line, CellTiter-Glo (AID 824;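 active means viability at or below 27.92% in each of two runs, the all-compound median minus 4 SD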;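 further: 0% = 20 µM Hyamine control and 100% = vehicle cell control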); settings: 60 h, at 10 µM, stronger effect = lower value

CC(C)OCCCNC(=O)c1ccc(NC(=O)C2CCCO2)cc1 (stereo not given)
inactive: growth inhibition [1] -12.9% | growth inhibition [2] -8.97% | viability increase [3] -1.08% | viability [4] 99.9% | inhibition [5] 1.57% | RAM network inhibition [6] 1.15%

Cc1ccccc1-c1ccc(Nc2ccc(N3CCOCC3)cc2)nn1
inactive: growth inhibition [1] -3.44% | growth inhibition [2] 15.8% | viability increase [3] -5.91% | viability [4] 81% | inhibition [5] 0.46% | RAM network inhibition [6] 2.5%

COc1ccccc1CC(=O)Nc1ccc(-c2nnc(-c3ccco3)o2)cc1
inactive: growth inhibition [1] -3.64% | growth inhibition [2] 8.35% | viability increase [3] -2.58% | viability [7] 77.7% | RAM network inhibition [6] 8.02%

NS(=O)(=O)c1ccc(NC(=O)COC(=O)CCNC(=O)NC23CC4CC(CC(C4)C2)C3)cc1
inactive: growth inhibition [1] -10.4% | growth inhibition [2] -4.2% | viability increase [3] 0.2% | viability [7] 98.6% | inhibition [5] 0.55% | RAM network inhibition [6] 3.28%

Cc1cccc(N(C)C(=O)CCS(=O)(=O)c2cccc3nonc23)c1
inactive: growth inhibition [1] -5.82% | growth inhibition [2] 0.54% | viability increase [3] -4.98% | viability [7] 96.3% | inhibition [5] 1.06% | RAM network inhibition [6] 5.74%

Cc1nc2nc(SCC(=O)N3CCOCC3)nn2c(C)c1Cc1c(F)cccc1Cl
inactive: growth inhibition [1] -2.75% | growth inhibition [2] 34% | viability increase [3] -6.91% | viability [4] 88.4% | inhibition [5] 0.35% | RAM network inhibition [6] 3.17%

Cc1ccc(N=Cc2c(O)n(C)c(=O)n(C)c2=O)nc1
inactive: growth inhibition [1] 5.8% | growth inhibition [2] 16.6% | viability increase [3] 0.03% | viability [7] 99.2% | inhibition [5] 1.89% | RAM network inhibition [6] -0.87%

CCOC(=O)N1CCN(C(=O)CNS(=O)(=O)c2cccs2)CC1
inactive: growth inhibition [1] 7.6% | growth inhibition [2] 1.46% | viability increase [3] -2.69% | viability [4] 93.3% | inhibition [5] 0.785% | RAM network inhibition [6] 2.76%

COc1cc2c(cc1OC)C(c1cccs1)NCC2 (stereo not given)
inactive: growth inhibition [1] -10.4% | growth inhibition [2] -8.06% | viability increase [3] -3.87% | viability [7] 92.6% | inhibition [5] 0.41% | RAM network inhibition [6] 4.46%

Cc1csc(SCC(=O)c2ccc(S(=O)(=O)N3CCOCC3)cc2)n1
inactive: growth inhibition [1] 0.36% | growth inhibition [2] 21.8% | viability increase [3] -3.72% | viability [7] 98.2% | inhibition [5] 0.265% | RAM network inhibition [6] 7.03%

CCn1c(=O)c2c3c(sc2n2c(SCc4ccc(F)cc4)nnc12)CCCC3
active: viability [7] 25.7%
inactive: growth inhibition [1] -17.7% | growth inhibition [2] -16.7% | viability increase [3] -7.59% | inhibition [5] 2.28% | RAM network inhibition [6] 3.4%

O=C(CSc1nc2c(c(=O)n1-c1ccc(Br)cc1)SCC2)NCc1ccco1
inactive: growth inhibition [1] -0.48% | growth inhibition [2] -1.07% | viability increase [3] -3.54% | viability [7] 77.4% | inhibition [5] 0.41% | RAM network inhibition [6] 5.24%

C=C(C)Cn1c(CCNC(=O)CCC)nc2ccccc21
inactive: growth inhibition [1] -9.26% | growth inhibition [2] -10.3% | viability increase [3] -0.98% | viability [4] 99.1% | inhibition [5] 1.54% | RAM network inhibition [6] 2.19%

O=C1C=C(NCc2ccco2)CC(c2ccc(Cl)cc2)C1 (stereo not given)
inactive: growth inhibition [1] -7.5% | growth inhibition [2] -22.3% | viability increase [3] -2.53% | viability [7] 66.6% | inhibition [5] 1.2% | RAM network inhibition [6] 3.64%

CC(C)(C)NS(=O)(=O)c1ccc(OCC(=O)Nc2ccc3c(c2)OCCO3)cc1
inactive: growth inhibition [1] -11.5% | growth inhibition [2] -8.28% | viability increase [3] -0.9% | viability [4] 102% | inhibition [5] 2.62% | RAM network inhibition [6] 7.73%

COc1ccc(S(=O)(=O)N2CCC(C(=O)N3CCN(c4ccccc4OC)CC3)CC2)cc1
inactive: growth inhibition [1] -8.7% | growth inhibition [2] -3.36% | viability increase [3] -2.71% | viability [7] 86.8% | inhibition [5] -0.505% | RAM network inhibition [6] 0%

O=C(CSc1nc2c(c(=O)n1-c1ccc(Cl)cc1)SCC2)N1CCCC1
inactive: growth inhibition [1] 1.32% | growth inhibition [2] 24.2% | viability increase [3] -4.23% | viability [7] 101% | inhibition [5] 1.31% | RAM network inhibition [6] 0.57%

CCCn1c(CN2CCN(c3cccc(Cl)c3)CC2)nc2c1c(=O)n(C)c(=O)n2C
inactive: growth inhibition [1] -4.45% | growth inhibition [2] -8.51% | viability increase [3] -4.06% | viability [7] 54% | RAM network inhibition [6] 1.38%

COc1ccc(N2CC(O)=C(c3nc(C)cs3)C2=N)cc1
inactive: growth inhibition [1] 8.87% | growth inhibition [2] 5.31% | viability increase [3] -4.67% | viability [4] 96.7% | inhibition [5] 1.6% | RAM network inhibition [6] 3.27%

Fc1cccc(Cl)c1CSc1ncn[nH]1
inactive: growth inhibition [1] -4.97% | growth inhibition [2] 10.7% | viability increase [3] 0.29% | viability [7] 85.6% | inhibition [5] 0.52% | RAM network inhibition [6] 2.05%

O=C(N=c1nc2ccccn2s1)c1ccccc1
inactive: growth inhibition [1] -6.95% | growth inhibition [2] 6.63% | viability increase [3] -7.06% | viability [4] 71.6% | inhibition [5] 3.28% | RAM network inhibition [6] 6.13%

CCOC(=O)C1CCN(C(=O)Cc2c(C(=O)O)[nH]c3ccccc23)CC1
inactive: growth inhibition [1] -13.4% | growth inhibition [2] -1.88% | viability increase [3] -1.36% | viability [4] 90.5% | inhibition [5] 0.02% | RAM network inhibition [6] 3.12%

Cc1cccc(-n2c(=O)[nH]c3c(C(N)=O)nc(-c4ccccc4Cl)nc32)c1
inactive: growth inhibition [1] -7.62% | growth inhibition [2] -0.18% | viability increase [3] -7.67% | inhibition [5] 3.09% | RAM network inhibition [6] 3.41%
active: viability [7] 11.7%

C(=N\c1nccs1)/c1c[nH]c2ccccc12
inactive: growth inhibition [1] -17.6% | growth inhibition [2] 7.43% | viability increase [3] -4.92% | viability [4] 92.4% | inhibition [5] 2.52% | RAM network inhibition [6] 3.02%

O=C(NCc1cccs1)C1CCCN(S(=O)(=O)c2ccc3c(c2)OCO3)C1 (stereo not given)
inactive: growth inhibition [1] -20.3% | growth inhibition [2] -1.21% | viability increase [3] -3.16% | viability [4] 90.8% | inhibition [5] 1.46% | RAM network inhibition [6] 3.17%

CNC(=O)C1C2C=CC3(O2)C1C(=O)N(CCOC)C3C(=O)NCc1ccc(OC)cc1 (stereo not given)
inactive: growth inhibition [1] -11% | growth inhibition [2] 0.24% | viability increase [3] -1.22% | viability [4] 96% | inhibition [5] 1.67% | RAM network inhibition [6] 2.29%

O=c1[nH]c2ccc(S(=O)(=O)NCc3ccccn3)cc2s1
inactive: growth inhibition [1] -13.7% | growth inhibition [2] 2.04% | viability increase [3] -1.44% | viability [4] 95.8% | inhibition [5] 1.35% | RAM network inhibition [6] 6.28%

CCc1ccc(-c2nc(CSCC(=O)N3CCN(c4ncccn4)CC3)c(C)o2)cc1
inactive: growth inhibition [1] -2.9% | growth inhibition [2] -2.11% | viability increase [3] -3.72% | viability [7] 52.6% | RAM network inhibition [6] 7.89%

CC(C)Cn1c(SCC(=O)NC2CCCc3ccccc32)nc(O)cc1=O (stereo not given)
inactive: growth inhibition [1] -3.38% | growth inhibition [2] 9.89% | viability increase [3] -2.62% | viability [7] 97.9% | inhibition [5] 1% | RAM network inhibition [6] 2.76%

CCN(CC)S(=O)(=O)c1ccc(NC(=O)Cn2c(=O)oc3ccccc32)cc1
inactive: growth inhibition [1] -12.3% | growth inhibition [2] -11.6% | viability increase [3] -3.33% | viability [4] 96.7% | inhibition [5] 2.38% | RAM network inhibition [6] 5.71%

COC(=O)c1cn(NC(=O)c2cnccn2)c(=O)c2ccccc12
inactive: growth inhibition [1] -5.4% | growth inhibition [2] 16.9% | viability increase [3] 2.86% | viability [4] 27.8% | inhibition [5] 1.15% | RAM network inhibition [6] -0.31%

COc1cc(S(=O)(=O)N2CCCCCC2)c(OC)cc1Br
inactive: growth inhibition [1] 0.23% | growth inhibition [2] -10.7% | viability increase [3] -0.06% | viability [7] 77.4% | inhibition [5] -0.43% | RAM network inhibition [6] 5.23%

CCOc1ccc(-n2c(SCC(=O)Nc3cc(C)on3)nc3c([nH]c4ccccc43)c2=O)cc1
inactive: growth inhibition [1] -16.7% | growth inhibition [2] -15.4% | viability increase [3] -6.08% | viability [7] 55.3% | inhibition [5] 0.94% | RAM network inhibition [6] 5.59%

CC(C)n1c(CNC(=O)c2ccccc2)nc2ccccc21
inactive: growth inhibition [1] -18.1% | growth inhibition [2] 9.14% | viability increase [3] -3.11% | viability [4] 100% | inhibition [5] 2.63% | RAM network inhibition [6] 1.5%

Cc1cc(=O)n2[nH]c(C)c(-c3ccc(Cl)cc3)c2n1
inactive: growth inhibition [1] 3.86% | growth inhibition [2] -11.8% | viability increase [3] -5.81% | viability [4] 34.2% | inhibition [5] 2.29% | RAM network inhibition [6] 5.64%

CCOc1cc(OCC)cc(C(=O)Nc2cccnc2)c1
inactive: growth inhibition [1] -12.6% | growth inhibition [2] -12.7% | viability increase [3] -1.99% | viability [4] 100% | inhibition [5] 1.77% | RAM network inhibition [6] 4.32%

CC(=O)c1ccc(C(=O)Nc2nnc(-c3ccc(Cl)cc3)o2)cc1
active: viability [7] 22.3%
inactive: growth inhibition [1] -1.45% | growth inhibition [2] 17% | viability increase [3] -3.75% | RAM network inhibition [6] 2.8%

Cc1cc(NC(=O)c2ccc3c(c2)C(=O)N(C2CCCCC2)C3=O)no1
inactive: growth inhibition [1] -4.59% | growth inhibition [2] -6.9% | viability increase [3] -6.76% | viability [7] 41.5% | RAM network inhibition [6] 3.39%

CCOC(=O)c1ccc(NC(=O)c2cccc(S(=O)(=O)N3CCOCC3)c2)cc1
inactive: growth inhibition [1] -9.14% | growth inhibition [2] -4.13% | viability increase [3] -0.35% | viability [7] 57.2% | inhibition [5] 2.96% | RAM network inhibition [6] 7.23%

C=C1c2ccc(C)cc2NC(=O)N1c1ccccc1
inactive: growth inhibition [1] 3.26% | growth inhibition [2] 8.36% | viability increase [3] -3.76% | viability [7] 94.2% | inhibition [5] 0.375% | RAM network inhibition [6] 0.1%
